# Test results published in ChEMBL document CHEMBL1121566, “Synthesis and aldose reductase inhibitory activity of 7-sulfamoylxanthone-2-carboxylic acids” (J Med Chem, 1980).
# The source made the active and inactive calls. The rule behind the calls is not given here.
# Experiments:
# [1] = molecular target: Aldo-keto reductase family 1 member B1 (Oryctolagus cuniculus) (UniProt P15122); test: Antiallergic agent with Aldose reductase Inhibitory Activity at 10E-6 M concentration
# Outline: (§1)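 Enzyme was from frozen rabbit lenses, homogenized in water and spun at 10000g. The 50–75% ammonium sulfate fraction was dissolved in 0.05 M NaCl. The assay used 0.067 M phosphate pH 6.0 and 2 × 10^-5 M NADPH, and was started with 5 × 10^-4 M D,L-glyceraldehyde (final). NADPH loss was followed at 340 nm for 2 min at 37 °C. Inhibitors were dissolved in minimal 0.1 N NaOH and diluted with water.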
# [2] = molecular target: Aldo-keto reductase family 1 member B1 (Oryctolagus cuniculus) (UniProt P15122); test: Percent inhibition of rabbit lens aldose reductase in vitro at 10E-4 M concentration; outline: as §1
# [3] = molecular target: Aldo-keto reductase family 1 member B1 (Oryctolagus cuniculus) (UniProt P15122); test: Antiallergic agent with Aldose reductase Inhibitory Activity at 10E-5 M concentration; outline: as §1
# [4] = tested on: Aldose reductase (Oryctolagus cuniculus); test: In vitro inhibitory activity towards rabbit lens aldose reductase; Active
smiles,measurement,setting,value
O=C(O)c1ccc2oc3ccc([S+]([O-])CCO)cc3c(=O)c2c1 (stereo not given),inhibition,[1],17%
same,inhibition,[2],87%
same,inhibition,[3],50%
COCC[S+]([O-])c1ccc2oc3ccc(C(=O)O)cc3c(=O)c2c1 (stereo not given),inhibition,[1],4%
same,inhibition,[2],65%
same,inhibition,[3],12%
O=C(O)c1ccc2oc3ccccc3c(=O)c2c1,inhibition,[1],0%
same,inhibition,[2],20%
same,inhibition,[3],10%
O=C(O)c1ccc2oc3ccc(S(=O)(=O)CCO)cc3c(=O)c2c1,inhibition,[1],50%
same,inhibition,[2],96%
same,inhibition,[3],77%
O=C(O)c1ccc2oc3ccc(S(=O)(=O)N4CCOCC4)cc3c(=O)c2c1,inhibition,[1],0%
same,inhibition,[2],76%
same,inhibition,[3],6%
O=C(O)c1ccc2oc3ccc(SCCO)cc3c(=O)c2c1,inhibition,[1],7%
same,inhibition,[2],93%
same,inhibition,[3],65%
C[S+]([O-])c1ccc2oc3ccc(C(=O)O)cc3c(=O)c2c1 (stereo not given),inhibition,[1],0%
same,inhibition,[2],63%
same,inhibition,[3],20%
CC(C)N(C)S(=O)(=O)c1ccc2oc3ccc(C(=O)O)cc3c(=O)c2c1,inhibition,[1],17%
same,inhibition,[2],89%
same,inhibition,[3],69%
NS(=O)(=O)c1ccc2oc3ccc(C(=O)O)cc3c(=O)c2c1,inhibition,[1],10%
same,inhibition,[2],70%
same,inhibition,[3],20%
CC(O)c1ccc2oc3ccc(C(=O)O)cc3c(=O)c2c1 (stereo not given),inhibition,[1],10%
same,inhibition,[2],50%
same,inhibition,[3],10%
O=C(O)c1ccc2oc3ccc(S(=O)(=O)NCCO)cc3c(=O)c2c1,inhibition,[1],0%
same,inhibition,[2],79%
same,inhibition,[3],38%
CC(C)NS(=O)(=O)c1ccc2oc3ccc(C(=O)O)cc3c(=O)c2c1,inhibition,[1],0%
same,inhibition,[2],72%
same,inhibition,[3],30%
CNS(=O)(=O)c1ccc2oc3ccc(C(=O)O)cc3c(=O)c2c1,inhibition,[1],25%
same,inhibition,[2],75%
same,inhibition,[3],40%
O=C(O)c1ccc2oc3ccc(S(=O)(=O)N(CCO)CCO)cc3c(=O)c2c1,inhibition,[1],2%
same,inhibition,[2],89%
same,inhibition,[3],49%
CN(C)S(=O)(=O)c1ccc2oc3ccc(C(=O)O)cc3c(=O)c2c1,inhibition,[1],67%
same,inhibition,[4],Active
same,inhibition,[2],94%
same,inhibition,[3],87%
O=C(O)c1ccc2oc3ccc(OCC(O)CO)cc3c(=O)c2c1 (stereo not given),inhibition,[1],8%
same,inhibition,[2],88%
same,inhibition,[3],46%
CCN(C)S(=O)(=O)c1ccc2oc3ccc(C(=O)O)cc3c(=O)c2c1,inhibition,[1],23%
same,inhibition,[2],92%
same,inhibition,[3],81%
COC(C)c1ccc2oc3ccc(C(=O)O)cc3c(=O)c2c1 (stereo not given),inhibition,[1],0%
same,inhibition,[2],70%
same,inhibition,[3],6%
O=C(O)c1ccc2oc3ccc(S(=O)(=O)N4CCCC4)cc3c(=O)c2c1,inhibition,[1],0%
same,inhibition,[2],85%
same,inhibition,[3],46%
CN(CCO)S(=O)(=O)c1ccc2oc3ccc(C(=O)O)cc3c(=O)c2c1,inhibition,[1],83%
same,inhibition,[4],Active
same,inhibition,[2],100%
same,inhibition,[3],96%
O=C(O)c1ccc2oc3ccc(S(=O)(=O)O)cc3c(=O)c2c1,inhibition,[1],0%
same,inhibition,[2],70%
same,inhibition,[3],43%
CC(C)CN(C)S(=O)(=O)c1ccc2oc3ccc(C(=O)O)cc3c(=O)c2c1,inhibition,[1],25%
same,inhibition,[2],95%
same,inhibition,[3],75%
O=c1c(O)c(-c2ccc(O)c(O)c2)oc2cc(O)cc(O)c12,inhibition,[1],9%
same,inhibition,[3],52%
